The source of these data is ChEMBL document CHEMBL4513216, “Probing the Open Global Health Chemical Diversity Library for Multistage-Active Starting Points for Next-Generation Antimalarials” (ACS Infect Dis, 2020).

The data set is described as follows: Toxicity liver stage against HepG2, at 10uM. It counts as cell-based. Details: test concentration 10 uM, cell line HepG2-A16-CD81EGFP. As to conditions: human, HepG2-A16-CD81EGFP cells; read-out: INHIBITION
The method in brief:
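Uninfected HepG2-A16-CD81EGFP cells, 3 × 10^3 per well, 1536-well, plated on prespotted compound at 10 μM final, parasite-free screening media added to match infected plates; puromycin 10 μM positive, DMSO 0.5% negative; run in parallel with 48 h PbLuc assay at 37 °C, 5% CO2; viability by CellTiter-Glo luminescence, normalized to controls.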
For the molecule `CC(C)(C)NC(=O)COc1ccc(CNCc2ccccn2)cc1`, the cytotoxicity at 10 µM was -11.5%.

With `CCCS(=O)(=O)N1Cc2c(ncn2Cc2ccccc2)C[C@H]1C(=O)OC`, the cytotoxicity at 10 µM is 0.434%.

Regarding `Cc1nn(-c2ccccc2Cl)c(C)c1CCC(=O)NCCS(C)(=O)=O`, the cytotoxicity at 10 µM was found to be 2.78%.

Consider `COCCN(Cc1ccoc1)C(=O)c1c(F)cccc1F`, for which the cytotoxicity at 10 µM turned out to be 10.6%.

`Cc1nc(-c2cnn(C)c2)nc2c1CN(C(=O)c1cccn1C)CC2`: the cytotoxicity at 10 µM was 4.87%.

Turning to `O=C1CC2(CCN(c3nncs3)C2)CN1c1cccc(F)c1` (stereo not given), the cytotoxicity at 10 µM is -3.36%.

With `Cn1cccc1C(=O)NCc1cnc2n1CCN(C(N)=O)CC2`, the cytotoxicity at 10 µM was 0.312%.

Turning to `O=C(c1ccoc1)N1CCO[C@]2(CCC[C@@H]2COCc2ccncc2)C1`, the cytotoxicity at 10 µM turned out to be 0.341%.

Regarding `O=C(c1cccs1)N1CCC2(CC1)CC(Oc1ccccc1)CO2` (stereo not given), the cytotoxicity at 10 µM is 15.4%.

Turning to `N#Cc1ccc(OC[C@]23COC[C@H]2CN(Cc2ccoc2)C3)nc1`, the cytotoxicity at 10 µM was -0.762%.

For the molecule `Cc1nc(N2CCCC2)nc2c1CCN(C(=O)NC1CCCC1)CC2`, the cytotoxicity at 10 µM turned out to be 3.8%.

For `CO[C@H]1CC[C@H]2[C@H]1OCCN2C(=O)c1ccc(C)nc1`, the cytotoxicity at 10 µM was -141%.

For the molecule `CCOc1cc(-c2cc(=O)n3c(n2)CCCCC3)ccc1O`, the cytotoxicity at 10 µM turned out to be 1.32%.

For the molecule `Cc1noc(C)c1CN1CCOC2(CCCN(c3nccs3)C2)C1` (stereo not given), the cytotoxicity at 10 µM was 2.39%.

Take `Cc1c(Cl)c(C(=O)NCc2ccc(F)cc2)nn1C`: the cytotoxicity at 10 µM is -2.26%.

Turning to `CCc1cc(=O)n(CC(=O)NCC2CCCO2)c(-c2cccc(F)c2)n1` (stereo not given), the cytotoxicity at 10 µM is -1.61%.

Take `CC(Cn1cccn1)NC(=O)c1cc(C2CC2)nc2c1cnn2C` (stereo not given): the cytotoxicity at 10 µM worked out at 0.351%.

As to `Cc1nc(O)cc([C@@H]2CN(S(=O)(=O)N(C)C)C[C@H]2c2ccccc2F)n1`, the cytotoxicity at 10 µM stood at 5.8%.

Regarding `NC(=O)C1(c2cnccn2)CCCN1Cc1ccc(Cl)c(F)c1` (stereo not given), the cytotoxicity at 10 µM is -4%.

`CC(C)(CNc1ccccc1S(=O)(=O)C(F)F)N1CCOCC1`: the cytotoxicity at 10 µM was determined as 12.2%.

Regarding `COCCN1CC(C(=O)NCc2ccc(C)s2)CC1=O` (stereo not given), the cytotoxicity at 10 µM is 5.27%.

Consider `CCCN(Cc1cnn(C)c1)S(=O)(=O)c1cc(C)cc(F)c1`, for which the cytotoxicity at 10 µM is 16.2%.

Turning to `CN(C)c1ncccc1CNCc1cccc(O)c1`, the cytotoxicity at 10 µM turned out to be 5.05%.

For the molecule `CC(O)c1cnn(-c2ccccc2)c1` (stereo not given), the cytotoxicity at 10 µM is -1.55%.

On to `CC(C)(NCCOc1ccc(CC#N)cc1)c1nccs1`, for which the cytotoxicity at 10 µM is -3.25%.

`CCCC(=O)NC(Cc1ccc(C)cc1)c1ccccn1` (stereo not given): the cytotoxicity at 10 µM was -2.25%.

`Cc1ccc(-c2nc(C(=O)N(C)CC(=O)N3CCCC3)cs2)c(C)c1`: the cytotoxicity at 10 µM is -2.28%.

As to `CN(Cc1nc(C(C)(C)C)no1)C1CCS(=O)(=O)C1` (stereo not given), the cytotoxicity at 10 µM is 15.2%.

With `CCN(C(=O)CN1CCn2c(C)nnc2C1)C1=CCCCC1`, the cytotoxicity at 10 µM turned out to be 13.4%.

As for `Cn1ccc(NC2CCN(C3CC3)C2=O)n1` (stereo not given), the cytotoxicity at 10 µM came out at 7.31%.

As for `CCC(NC(=O)NCc1cccc(N(C)C)n1)c1cccs1` (stereo not given), the cytotoxicity at 10 µM stood at 17.9%.

Regarding `CN1CCC(NC(=O)Nc2ccc(Cl)c(F)c2)C1=O` (stereo not given), the cytotoxicity at 10 µM was -136%.

In the case of `COc1cccc2c1N(S(=O)(=O)c1cc(C(=O)O)cs1)CCC2`, the cytotoxicity at 10 µM is -1.95%.

Turning to `Cc1nc(-c2cccc(C(=O)N(C)CC(C)O)c2)cs1` (stereo not given), the cytotoxicity at 10 µM turned out to be 2.68%.

On to `COCCCOc1ccc(C(=O)N(Cc2cnn(C)c2)C(C)C)cn1`, for which the cytotoxicity at 10 µM was found to be 2.1%.

On to `Cc1nc(CC(C)C)sc1C(=O)N1CCC(C2(C)OCCO2)CC1`, for which the cytotoxicity at 10 µM was found to be 4.21%.

For the molecule `CCc1nc(CC(=O)Nc2cnn(CC3CCCO3)c2)cs1` (stereo not given), the cytotoxicity at 10 µM is -3.11%.

In the case of `Cc1n[nH]c(C2CN(C(=O)CCc3ccsc3)CCO2)n1` (stereo not given), the cytotoxicity at 10 µM is -5.15%.

`CN(C)C(=O)Cc1nc(CN2CCCCC2Cn2cccn2)cs1` (stereo not given): the cytotoxicity at 10 µM came out at 6.04%.

As to `NC(=O)c1ccc(CN2CCCC(O)C2)cc1` (stereo not given), the cytotoxicity at 10 µM was determined as 0.459%.

In the case of `O=C(c1ccc[nH]1)N1CCc2nnc(Cn3cccc3)n2CC1`, the cytotoxicity at 10 µM is 3.46%.

On to `COc1ccccc1C(=O)N1CCOC2(CCCN(C(C)=O)C2)C1` (stereo not given), for which the cytotoxicity at 10 µM is -72.9%.

`O=C1CC2(CCN(Cc3ncc[nH]3)CC2)CN1Cc1cc(F)cc(F)c1`: the cytotoxicity at 10 µM is -5.53%.

On to `Cc1ccc([C@@H]2CN(C(=O)c3ccon3)C[C@H]2NC(=O)C2CC2)cc1`, for which the cytotoxicity at 10 µM worked out at 1.08%.

In the case of `CCc1cnc(C)nc1NCCNc1nc(C)cc(=O)[nH]1`, the cytotoxicity at 10 µM is -9.01%.

Take `COCCC(=O)N(C)CCC1=CCN(C)CC1`: the cytotoxicity at 10 µM was -6.93%.

As for `CCCc1cc(N2CCC(NCC3(O)CCN(C)CC3)CC2)nc(C)n1`, the cytotoxicity at 10 µM was -16.1%.

As for `CC(C)c1nccn1C(C)C(=O)N1CCN(c2cnccn2)CC1` (stereo not given), the cytotoxicity at 10 µM was -12.5%.

As to `CN1CC2(CCN(C(=O)c3ccc(-n4cnnc4)cc3Cl)CC2)OC1=O`, the cytotoxicity at 10 µM is 4.03%.

As to `Cn1c(CCNC(=O)CC[C@@H]2CCCN3CCCC[C@H]23)n[nH]c1=O`, the cytotoxicity at 10 µM turned out to be 4.13%.

In the case of `c1ccc(-c2nc(CCNC3CCOC4(CCOCC4)C3)no2)cc1` (stereo not given), the cytotoxicity at 10 µM was 4.47%.

In the case of `CN1CC2(CCN(C(=O)c3ccc4nonc4c3)CC2)CC1=O`, the cytotoxicity at 10 µM was 0.873%.

For the molecule `CCCN(CCc1ccccc1)C(=O)c1ccccc1NCC(=O)O`, the cytotoxicity at 10 µM was 7.38%.

With `Cc1cccc(C(C(=O)NCCCc2nnc3ccccn23)N(C)C)c1` (stereo not given), the cytotoxicity at 10 µM is -7.88%.

Consider `CN(C)C(=O)CN1CCN(Cc2coc(-c3cccc(F)c3)n2)CC1`, for which the cytotoxicity at 10 µM was -3.16%.

Consider `CC(NC(=O)c1ccoc1)c1ccc2c(c1)CCC(=O)N2` (stereo not given), for which the cytotoxicity at 10 µM is -1.36%.

Regarding `Cc1cc(C)n(CC2CCCN2CC(=O)Nc2cc(C(C)C)no2)n1` (stereo not given), the cytotoxicity at 10 µM came out at 0.407%.

Consider `COc1ccnc(N2CCN(CC(=O)N3CCOC(C)C3)CC2)n1` (stereo not given), for which the cytotoxicity at 10 µM was -5.4%.

For the molecule `CC(C(=O)N1CCCN(c2ccccc2C#N)CC1)n1cccn1` (stereo not given), the cytotoxicity at 10 µM was -8.3%.

As to `COc1ccc(C2=CCN(C(=O)C3CCC3)CC2)cc1`, the cytotoxicity at 10 µM was -13.1%.

Take `Cc1cnn(C2CCCN(C(=O)c3cc4nc(C)ccc4o3)C2)c1` (stereo not given): the cytotoxicity at 10 µM came out at 2.22%.

On to `O=C(NCc1nn(-c2ccccc2)c2c1CCC2)NC1CCOCC1`, for which the cytotoxicity at 10 µM is -8.72%.

For `Cc1oncc1C(=O)NCc1ccnc(OCC(F)(F)F)c1`, the cytotoxicity at 10 µM is -3.39%.

Regarding `Cc1nccn1C1CCCN(C(=O)CCCNc2ncccn2)C1` (stereo not given), the cytotoxicity at 10 µM was -6.42%.

In the case of `Cc1ccc(N2CCCC(NCC(=O)NC(C3CC3)C3CC3)C2)nn1` (stereo not given), the cytotoxicity at 10 µM is -2.8%.

`Cc1nn(C)c(Cl)c1C1CCCN1C(=O)c1cnc[nH]1` (stereo not given): the cytotoxicity at 10 µM was -2.11%.

Regarding `CN1CCC/C1=N\S(=O)(=O)c1ccc(NC(=O)Cc2cccs2)cc1`, the cytotoxicity at 10 µM was -10.6%.

Regarding `CNS(=O)(=O)c1ccc(CNC(=O)c2c(C)oc(C)c2C)cc1`, the cytotoxicity at 10 µM is -17.1%.

With `O=C(CCc1ccncc1)NCc1csc(Br)c1`, the cytotoxicity at 10 µM was -15.5%.

For the molecule `CCc1noc(CNC2CCCN(Cc3noc(C4CC4)n3)C2)n1` (stereo not given), the cytotoxicity at 10 µM is -25.6%.

For `COc1c(CNCC(O)c2ccc(C)cc2)c(C(C)C)nn1C` (stereo not given), the cytotoxicity at 10 µM is -10.6%.

On to `Cc1ncsc1C(=O)N(Cc1cccnc1)C1CC1`, for which the cytotoxicity at 10 µM is -4.84%.

Take `CC(C)(CNC(=O)CCOc1cccc(F)c1)C(N)=O`: the cytotoxicity at 10 µM was -0.704%.

Turning to `Cc1cnn(CCCNC(=O)N2CCCCC(N3CCCC3)C2)c1` (stereo not given), the cytotoxicity at 10 µM was -5.97%.

Turning to `c1cnc(-c2nc(CNCCn3cccn3)cs2)nc1`, the cytotoxicity at 10 µM was -10.3%.

Take `CC(C(=O)NCCOc1cccc(Cl)c1)n1cncn1` (stereo not given): the cytotoxicity at 10 µM is -3.53%.

As for `Cc1nc[nH]c1CN(Cc1ccccc1F)C1CC(C)(C)NC(C)(C)C1`, the cytotoxicity at 10 µM is -3.41%.

`c1cncc(OC[C@]23COC[C@H]2CN(Cc2nccs2)C3)c1`: the cytotoxicity at 10 µM was -1.43%.

For the molecule `O=C1CCC2(CCCN(C(=O)c3ccccn3)CC2)N1` (stereo not given), the cytotoxicity at 10 µM was -2.51%.

Turning to `COCC(=O)N1CCC2(CC1)CC(COC)N(c1ncccn1)C2` (stereo not given), the cytotoxicity at 10 µM was 6.85%.

Regarding `O=C(CC1CC1)N[C@@H]1CN(Cc2ccc(F)cc2)C[C@@H]2CCCO[C@@H]21`, the cytotoxicity at 10 µM turned out to be 14.9%.

For `Cc1occc1C(=O)N1C[C@@H]2[C@@H](C1)OCC(=O)N2Cc1cccnc1`, the cytotoxicity at 10 µM was determined as 0.661%.

For the molecule `Cc1cc(C(=O)N2CCC3(CCN3Cc3ccc(F)cc3)C2)no1` (stereo not given), the cytotoxicity at 10 µM turned out to be 4.29%.

As to `CN(C)C(=O)c1nn(C)c2c1CN(Cc1cccs1)C2`, the cytotoxicity at 10 µM was 4.9%.

`Cc1noc([C@@H]2C[C@@H]3CCN(CC4CC4)C[C@H]3O2)n1`: the cytotoxicity at 10 µM is -139%.

As for `O=C1C[C@H]2[C@@H](CCN2C(=O)Cc2ccccc2)N1Cc1cccnc1`, the cytotoxicity at 10 µM is -3.86%.

Consider `CC(NCc1c(C(C)C)nn(C)c1N(C)C)C(=O)NC1CCCC1` (stereo not given), for which the cytotoxicity at 10 µM is 0.966%.

With `CCn1nc(C)cc1C(=O)N1CC[C@H](OC)[C@H]2CN(CC3CC3)C[C@H]21`, the cytotoxicity at 10 µM is -133%.

Regarding `Cc1ccc(CN2C[C@@H]3CCN(Cc4cccnc4)C(=O)[C@H]3C2)s1`, the cytotoxicity at 10 µM was 0.434%.

As for `CN(C)C(=O)CC1CC2(CCN(Cc3ccoc3)CC2)c2ccccc21` (stereo not given), the cytotoxicity at 10 µM was -10.1%.

As for `Cn1nnc2c1CCN(Cc1ccoc1)C2COCc1ccccc1` (stereo not given), the cytotoxicity at 10 µM was -138%.

For `O=C([C@H]1CCCO1)N1CCOC2(CCCN(c3ncccc3F)C2)C1` (stereo not given in full), the cytotoxicity at 10 µM worked out at 1.73%.

With `Cc1ccc(CN2C[C@@H]3COC[C@@H](NS(C)(=O)=O)[C@@H]3C2)o1`, the cytotoxicity at 10 µM is -8.52%.

In the case of `O=C(c1ccsc1)N1C[C@H]2CCC[C@@]2(COCc2cccnc2)C1`, the cytotoxicity at 10 µM is -2.86%.

Regarding `CNC(=O)[C@H]1C[C@H]2OCC[C@H]2N(Cc2cccc3ccccc23)C1`, the cytotoxicity at 10 µM was 7.67%.
